Data: ChEMBL document CHEMBL3112517, “Identification of dihydrostilbenes in Pholidota chinensis as a new scaffold for GABAA receptor modulators” (Bioorg Med Chem, 2014)

Columns and labels:
Type in all cases: cell-based
[1] = target: T1, GABA-A receptor; alpha-1/beta-3/gamma-2 (Homo sapiens, UniProt P14867+P18507+P28472); assay: Modulation of GABAA alpha1beta3gamma2S receptor (unknown origin) expressed in Xenopus laevis oocytes assessed as potentiation of EC3 to 10 GABA-induced chloride ion current at holding potential -70 mV by two-microelectrode voltage clamp assay
T1 sequence (P14867 whole entry): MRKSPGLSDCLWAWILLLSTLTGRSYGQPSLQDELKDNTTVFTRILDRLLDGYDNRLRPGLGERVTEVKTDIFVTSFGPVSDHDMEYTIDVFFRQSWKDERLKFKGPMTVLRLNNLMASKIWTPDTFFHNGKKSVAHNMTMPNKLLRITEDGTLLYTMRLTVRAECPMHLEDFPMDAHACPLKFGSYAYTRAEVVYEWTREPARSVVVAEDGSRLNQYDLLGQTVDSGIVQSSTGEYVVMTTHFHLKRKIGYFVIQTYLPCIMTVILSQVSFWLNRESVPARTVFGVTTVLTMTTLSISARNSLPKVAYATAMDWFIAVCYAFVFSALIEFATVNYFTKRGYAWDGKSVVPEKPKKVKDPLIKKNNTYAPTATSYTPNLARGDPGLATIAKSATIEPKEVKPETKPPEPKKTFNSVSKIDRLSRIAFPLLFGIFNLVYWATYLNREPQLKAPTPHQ
T1 sequence (P18507 whole entry): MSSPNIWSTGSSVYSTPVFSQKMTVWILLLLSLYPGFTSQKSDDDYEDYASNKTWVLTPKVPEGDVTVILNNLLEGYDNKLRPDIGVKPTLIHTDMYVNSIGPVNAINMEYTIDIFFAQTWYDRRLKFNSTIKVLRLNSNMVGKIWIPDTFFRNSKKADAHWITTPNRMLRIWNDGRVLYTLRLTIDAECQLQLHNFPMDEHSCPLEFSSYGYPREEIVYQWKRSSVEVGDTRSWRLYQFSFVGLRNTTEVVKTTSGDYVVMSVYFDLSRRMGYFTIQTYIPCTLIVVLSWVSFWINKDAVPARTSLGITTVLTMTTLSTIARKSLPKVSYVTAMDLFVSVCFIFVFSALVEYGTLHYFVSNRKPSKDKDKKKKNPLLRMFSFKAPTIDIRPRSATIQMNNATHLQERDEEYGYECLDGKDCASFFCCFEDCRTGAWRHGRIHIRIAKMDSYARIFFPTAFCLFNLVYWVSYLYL
T1 sequence (P28472 whole entry): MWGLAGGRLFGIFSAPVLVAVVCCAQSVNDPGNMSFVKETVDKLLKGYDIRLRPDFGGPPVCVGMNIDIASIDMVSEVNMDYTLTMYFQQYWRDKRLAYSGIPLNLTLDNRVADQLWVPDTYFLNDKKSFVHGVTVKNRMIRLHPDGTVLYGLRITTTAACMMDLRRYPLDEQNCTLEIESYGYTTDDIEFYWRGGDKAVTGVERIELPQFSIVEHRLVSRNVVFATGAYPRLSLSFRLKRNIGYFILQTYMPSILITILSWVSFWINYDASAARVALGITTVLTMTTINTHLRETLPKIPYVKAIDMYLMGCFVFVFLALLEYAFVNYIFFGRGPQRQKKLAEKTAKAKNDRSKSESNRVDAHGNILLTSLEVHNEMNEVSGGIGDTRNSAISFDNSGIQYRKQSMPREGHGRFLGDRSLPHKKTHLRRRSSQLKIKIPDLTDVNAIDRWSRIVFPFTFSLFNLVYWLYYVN

Rattus norvegicus [2] = species: Rattus norvegicus; assay: Allosteric modulation of rat GABAA alpha1beta2gamma2S receptor expressed in Xenopus laevis oocytes assessed as potentiation of GABA-induced chloride ion current at holding potential -70 mV at 100 uM by two-microelectrode voltage clamp assay relative to GABA-treated control
Method in brief: (§1)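 Stage V–VI Xenopus laevis oocytes were injected with 50 nL of rat α1, β2 and γ2S cRNA mixed 1:1:10 (about 300–3000 pg/nL per subunit), stored at 18 °C in ND96, and recorded on days 1–5. Two-electrode clamp was at −70 mV in pH 7.4 HEPES bath. Compound was applied by fast perfusion with GABA EC3–10, in 1% DMSO final. Enhancement = I(GABA+Comp)/IGABA − 1.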

[3] = target: GABA A receptor alpha-2/beta-2/gamma-2 (Homo sapiens) (UniProt P47870+P18507+P47869); assay: Modulation of GABAA alpha2beta2gamma2S receptor (unknown origin) expressed in Xenopus laevis oocytes assessed as potentiation of EC3 to 10 GABA-induced chloride ion current at holding potential -70 mV at 1 to 300 uM by two-microelectrode voltage clamp assay relative to GABA-treated control
[4] = target: GABA-A receptor; alpha-1/beta-3/gamma-2 (Homo sapiens) (UniProt P14867+P18507+P28472); assay: Modulation of GABAA alpha1beta3gamma2S receptor (unknown origin) expressed in Xenopus laevis oocytes assessed as potentiation of EC3 to 10 GABA-induced chloride ion current at holding potential -70 mV 1 to 300 uM by two-microelectrode voltage clamp assay relative to GABA-treated control
Rattus norvegicus [5] = species: Rattus norvegicus; assay: Allosteric modulation of rat GABAA alpha1beta2gamma2S receptor expressed in Xenopus laevis oocytes assessed as potentiation of EC3 to 10 GABA-induced chloride ion current at holding potential -70 mV at 1 to 300 uM by two-microelectrode voltage clamp assay relative to GABA-treated control; method in brief: as §1
Homo sapiens [6] = species: Homo sapiens; assay: Modulation of GABAA alpha5beta2gamma2S receptor (unknown origin) expressed in Xenopus laevis oocytes assessed as potentiation of EC3 to 10 GABA-induced chloride ion current at holding potential -70 mV at 1 to 300 uM by two-microelectrode voltage clamp assay relative to GABA-treated control
[7] = target: GABA A receptor alpha-3/beta-2/gamma-2 (Homo sapiens) (UniProt P47870+P18507+P34903); assay: Modulation of GABAA alpha3beta2gamma2S receptor (unknown origin) expressed in Xenopus laevis oocytes assessed as potentiation of EC3 to 10 GABA-induced chloride ion current at holding potential -70 mV at 1 to 300 uM by two-microelectrode voltage clamp assay relative to GABA-treated control
[8] = Modulation of GABAA alpha1beta1gamma2S receptor (unknown origin) expressed in Xenopus laevis oocytes assessed as potentiation of EC3 to 10 GABA-induced chloride ion current at holding potential -70 mV by two-microelectrode voltage clamp assay; conditions: Homo sapiens
Homo sapiens [9] = species: Homo sapiens; assay: Modulation of GABAA alpha4beta2gamma2S receptor (unknown origin) expressed in Xenopus laevis oocytes assessed as potentiation of EC3 to 10 GABA-induced chloride ion current at holding potential -70 mV at 1 to 300 uM by two-microelectrode voltage clamp assay relative to GABA-treated control
Homo sapiens [10] = species: Homo sapiens; assay: Modulation of GABAA alpha1beta1gamma2S receptor (unknown origin) expressed in Xenopus laevis oocytes assessed as potentiation of EC3 to 10 GABA-induced chloride ion current at holding potential -70 mV at 1 to 300 uM by two-microelectrode voltage clamp assay relative to GABA-treated control
[11] = Modulation of GABAA alpha5beta2gamma2S receptor (unknown origin) expressed in Xenopus laevis oocytes assessed as potentiation of EC3 to 10 GABA-induced chloride ion current at holding potential -70 mV by two-microelectrode voltage clamp assay; conditions: Homo sapiens

EC50 [1]: 67.2 µM
Activity (Rattus norvegicus [2]): 628%
Imax [3]: 1030%
Imax [4]: 1250%
Imax (Rattus norvegicus [5]): 1510%
Imax (Homo sapiens [6]): 1380%
Imax [7]: 1690%
EC50 [8]: 66.7 µM
Imax (Homo sapiens [9]): 1590%
Imax (Homo sapiens [10]): 1250%
EC50 [11]: 46.7 µM
SMILES: COc1cc(O)cc(CCc2cccc(O)c2)c1 [BATATASIN III]
